The values below come from ChEMBL document CHEMBL1139534, “Inhibition of herpes simplex virus thymidine kinases by 2-phenylamino-6-oxopurines and related compounds: structure-activity relationships and antiherpetic activity in vivo” (J Med Chem, 2005).

The target of test [1] is T1, Thymidine kinase (Human herpesvirus 1 (strain SC16) (HHV-1) (Human herpes simplex virus1), UniProt P06479).
T1 sequence (P06479 whole entry): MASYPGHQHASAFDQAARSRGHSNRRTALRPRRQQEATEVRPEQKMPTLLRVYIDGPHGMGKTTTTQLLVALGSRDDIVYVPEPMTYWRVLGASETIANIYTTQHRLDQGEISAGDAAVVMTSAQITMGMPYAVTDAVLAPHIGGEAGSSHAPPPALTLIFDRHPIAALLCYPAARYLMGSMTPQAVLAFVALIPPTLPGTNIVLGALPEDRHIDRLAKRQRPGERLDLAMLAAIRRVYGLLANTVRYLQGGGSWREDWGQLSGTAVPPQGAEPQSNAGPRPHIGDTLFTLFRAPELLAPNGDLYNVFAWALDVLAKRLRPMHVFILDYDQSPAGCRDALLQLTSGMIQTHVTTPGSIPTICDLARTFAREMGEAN
In words: Inhibitory concentration against herpes simplex virus type 1 thymidine kinase.

Test [2] deals with T2, Thymidine kinase (Human herpesvirus 2, UniProt Q6L709).
T2 sequence (Q6L709 whole entry): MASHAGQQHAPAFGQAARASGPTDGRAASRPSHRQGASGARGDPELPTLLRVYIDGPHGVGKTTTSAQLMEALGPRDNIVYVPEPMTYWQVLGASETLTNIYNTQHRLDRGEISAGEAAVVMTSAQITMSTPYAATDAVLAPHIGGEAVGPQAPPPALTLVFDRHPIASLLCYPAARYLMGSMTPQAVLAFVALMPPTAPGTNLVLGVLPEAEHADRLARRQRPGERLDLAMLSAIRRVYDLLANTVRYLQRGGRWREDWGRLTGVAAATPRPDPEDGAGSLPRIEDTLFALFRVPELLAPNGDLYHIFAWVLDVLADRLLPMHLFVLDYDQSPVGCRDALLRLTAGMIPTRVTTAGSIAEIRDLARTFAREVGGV
The test can be described thus: Inhibitory concentration against herpes simplex virus type 2 thymidine kinase. More on the design: species or system Human alphaherpesvirus 2. The method in brief:
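Recombinant His-tagged HSV-2 TK expressed in E. coli, Ni-NTA purified. Products captured on DEAE paper and counted by scintillation. Inhibitor diluted from DMSO stocks, at least five concentrations in duplicate; IC50 is the concentration halving activity.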

Test [3] relates to Mus musculus. In words: Effect on HSV-2 encephalitis in mice following intraperitoneal dosage at 100 mg/kg; expressed as mean day of death. In kind it is functional. The method in brief: (§1)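 Female BALB/c mice, 6 weeks old, groups of 10, anesthetized with ketamine/xylazine. Corneas lightly scratched, then 10⁶ PFU per eye applied in culture medium (HSV-1 McKrae or HSV-2 G, Vero-grown). Compound given ip as corn-oil suspension, 0.1 mL, twice daily for 5 days; vehicle controls. Mice alive at 30 days counted survivors; day of death recorded for the rest.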

Test [4] has as its system Mus musculus. The test can be described thus: Effect on ocular HSV-2 reactivation in mice following intraperitoneal dosage at 200 mg/kg; expressed as HSV-2 positive cultures/15 mice. In kind it is functional, Eye. The method in brief: (§2)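 Female BALB/c mice, 6 weeks old, ocularly infected with HSV-2 strain G (Vero-grown) to establish trigeminal latency. Groups of 15 received a single ip dose as a corn oil suspension, with a corn oil-only group. Thirty minutes later they were immersed in 43 °C water for 10 min as hyperthermic stress. Eyes were swabbed after 24 h for infectious virus, and virus-positive cultures were counted per group.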

For test [5], the system named is Mus musculus. The test can be described thus: Effect on HSV-1 encephalitis in mice following intraperitoneal dosage at 100 mg/kg; expressed as mean day of death. In kind it is functional. The method in brief: as §1
For test [6], the system named is Mus musculus. In words: Effect on HSV-2 encephalitis in mice following intraperitoneal dosage at 100 mg/kg; expressed as number of survivors/10. It counts as functional. An outline of the steps:
as §1

The test system of test [7] is Mus musculus. The test can be described thus: Effect on HSV-1 encephalitis in mice following intraperitoneal dosage at 100 mg/kg; expressed as number of survivors/10. In kind it is functional. The method in brief: as §1
In test [8] the test system is Mus musculus. The test can be described thus: Effect on HSV-1 encephalitis in mice following intraperitoneal dosage at 400 mg/kg; expressed as number of survivors/10. It counts as functional. The method in brief:
as §1

The test system of test [9] is Mus musculus. In words: Effect on HSV-1 encephalitis in mice following intraperitoneal dosage at 400 mg/kg; expressed as mean day of death. It counts as functional. The method in brief:
as §1

Test [10] relates to Mus musculus. The test can be described thus: Effect on HSV-1 encephalitis in mice following intraperitoneal dosage at 200 mg/kg; expressed as mean day of death. It counts as functional. An outline of the steps:
as §1

Test [11] concerns Mus musculus. In words: Effect on HSV-2 encephalitis in mice following intraperitoneal dosage at 400 mg/kg; expressed as number of survivors/10. In kind it is functional. An outline of the steps: as §1
In test [12] the test system is Mus musculus. The test can be described thus: Effect on HSV-1 encephalitis in mice following intraperitoneal dosage at 200 mg/kg; expressed as number of survivors/10. It counts as functional. The method in brief:
as §1

In test [13] the test system is Mus musculus. In words: Effect on HSV-2 encephalitis in mice following intraperitoneal dosage at 200 mg/kg; expressed as mean day of death. It counts as functional. An outline of the steps:
as §1

For test [14], the system named is Mus musculus. In words: Effect on HSV-2 encephalitis in mice following intraperitoneal dosage at 200 mg/kg; expressed as number of survivors/10. It counts as functional. An outline of the steps: as §1
The test system of test [15] is Mus musculus. In words: Effect ocular HSV-2 reactivation in mice following intraperitoneal dosage at 200 mg/kg; expressed as HSV-2 positive cultures/15 mice. It counts as functional, Eye. The method in brief:
as §2

Test [16] deals with T1, Thymidine kinase. In words: Binding affinity for herpes simplex virus type 1 thymidine kinase.
In test [17] the target is T2, Thymidine kinase. In words: Binding affinity for herpes simplex virus type 2 thymidine kinase. Also noted: species or system Human alphaherpesvirus 2. The method in brief: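 His-tagged recombinant HSV-2 TK, expressed in E. coli DH5α and purified on Ni-NTA. Incubated 15 min at 37 °C in 30 mM HEPES-K+ pH 7.5, 6 mM MgCl2, 6 mM ATP, 0.5 mM DTT, with several [3H-methyl]TdR concentrations and inhibitor diluted from DMSO stocks. Phosphorylated product retained on DEAE paper disks and counted by scintillation. Ki taken from double-reciprocal (Lineweaver-Burk) plots.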

In test [18] the test system is Mus musculus. In words: Effect on HSV-2 encephalitis in mice following intraperitoneal dosage at 400 mg/kg; expressed as mean day of death. In kind it is functional. An outline of the steps:
as §1

SMILES strings stand for the structures.

What is called IC50 is the concentration needed to halve the response being measured. With `COCCCCn1cnc2c(=O)[nH]c(Nc3ccccc3)nc21`, the IC50 in test [1] is 12000 nM; in test [2] it was 14000 nM.

As for `OCCCn1cnc2c(O)nc(Nc3ccccc3)nc21`, the Activity amounted to 10.7 in test [3]; 9 in test [4]; 9.7 in [5]; 0 in test [6]; 1 in test [7]. The results for the IC50 in [1] and in test [2] were 2000 nM and 1500 nM, respectively.

As to `CN(c1ccccc1)c1nc2c(ncn2CCCCO)c(=O)[nH]1`, the IC50 in test [1] was determined as 16000 nM; in [2], 37000 nM.

Consider `O=C(O)CCCn1cnc2c(O)nc(Nc3ccccc3)nc21`, for which the IC50 was found to be 1000 nM in [1] and 700 nM in test [2]. The compound further registered an Activity in test [4] of 11.

In the case of `Nc1nc2c(ncn2CCCCO)c(=O)[nH]1`, the IC50 in test [1] worked out at 60000 nM; in test [2] it was 160000 nM.

As for `O=c1[nH]c(Nc2ccccc2)nc2c1ncn2CCO`, the IC50 in [1] came out at 4400 nM.

`OCCCCCn1cnc2c(O)nc(Nc3ccccc3)nc21`: the Activity is on record as 11.2 in [3]; 8 in test [4]; 10.7 in [5]; 1 in [6]; 0 in test [7]. Also, the IC50 is 15000 nM in [1] and 54000 nM in test [2].

For the compound `O=c1[nH]c(Oc2ccccc2)nc2c1ncn2CCCCO`, the IC50 in test [1] turned out to be 750 nM; in [2], 9000 nM.

Regarding `O=c1[nH]c(Nc2ccccc2)nc2c1ncn2CCCCO`, the Activity in [8] is reported as 9; in test [9] it was 11; in [3], 15.7; in test [10], 11.8; in test [4], 4; in test [5], 9.5. The Activity in test [11] was found to be 10; in [12], 6; in test [13], 18; in test [14], 9; in test [6] it was 4; in test [7] it was 3.

With `OCCCCn1cnc2c(O)nc(Sc3ccccc3)nc21`, the values for the IC50 in test [1] and in test [2] were 500 nM and 2000 nM, respectively. Further, in test [15], the Activity turned out to be 10.

Take `CCN(C)CCCCn1cnc2c(O)nc(Nc3ccccc3)nc21`: the figures for the IC50 in test [1] and in test [2] were 4700 nM and 380 nM, respectively.

For `OCCC1CCCCN1CCCCn1cnc2c(O)nc(Nc3ccccc3)nc21` (stereo not given), the IC50 worked out at 770 nM in [1] and 65 nM in test [2].

`CN(C)CCCCn1cnc2c(O)nc(Nc3ccccc3)nc21`: the IC50 in test [1] amounted to 3600 nM; in [2] it was 620 nM.

As to `OCCN(CCO)CCCCn1cnc2c(O)nc(Nc3ccccc3)nc21`, the IC50 in [1] was found to be 5200 nM; in test [2], 340 nM.

Consider `Oc1nc(Nc2ccccc2)nc2c1ncn2CCCCN1CCC(O)CC1`, for which the IC50 was 8200 nM in test [1] and 710 nM in test [2].

On to `Oc1nc(Nc2ccccc2)nc2c1ncn2CCCCN1CCCC(O)C1` (stereo not given), for which the results for the IC50 in [1] and in test [2] were 5700 nM and 310 nM, respectively.

In the case of `Oc1nc(Nc2ccccc2)nc2c1ncn2CCCCN1CCC(O)(c2ccc(Cl)c(C(F)(F)F)c2)CC1`, the IC50 in test [1] worked out at 2000 nM; in test [2], 200 nM.

On to `Cl.Cl.Oc1nc(Nc2ccccc2)nc2c1ncn2CCCCN1CCCCC1`, for which the figures for the Activity in test [3], in [4] and in [6] were 15.2, 11 and 0, respectively. Also, the IC50 in test [1] stood at 1600 nM; in [2], 220 nM.

Turning to `Oc1nc(Nc2ccccc2)nc2c1ncn2CCCCN1CCCCC1c1ccccc1` (stereo not given), the IC50 in test [1] turned out to be 550 nM; in test [2] it was 90 nM.

With `COC1CCCN(CCCCn2cnc3c(O)nc(Nc4ccccc4)nc32)C1` (stereo not given), the IC50 in test [1] worked out at 2500 nM; in test [2], 150 nM.

Consider `CCN(CC)CCCCn1cnc2c(O)nc(Nc3ccccc3)nc21`, for which the IC50 in test [1] is 4500 nM; in test [2], 230 nM.

`Oc1nc(Nc2ccccc2)nc2c1ncn2CCCCN1CCC(N2CCCCC2)CC1`: the results for the IC50 in [1] and in [2] were 16500 nM and 1000 nM, respectively.

`C=CCN(CC=C)CCCCn1cnc2c(O)nc(Nc3ccccc3)nc21`: the IC50 came out at 2100 nM in test [1] and 420 nM in test [2].

`Oc1nc(Nc2ccccc2)nc2c1ncn2CCCCN1CCCC1CN1CCCCC1` (stereo not given): the IC50 was 1000 nM in test [1] and 130 nM in [2].

As a reminder, the Ki is a measure of affinity in units of concentration, obtained from inhibition or displacement. `Cl.Cl.Oc1nc(Nc2ccccc2)nc2c1ncn2CCCCN1CCCC2CCCCC21` (stereo not given): the IC50 in test [1] was 150 nM; in test [2], 13 nM. Besides, the Activity in [4] stood at 10; in [13], 15.4; in test [14], 0. Besides, the values for the Ki in [16] and in test [17] were 30 nM and 5 nM, respectively.

With `Oc1nc(Nc2ccccc2)nc2c1ncn2CCCCN1CCCc2ccccc21`, the IC50 in test [1] was determined as 350 nM; in test [2], 47 nM.

For `CC1CN(CCCCn2cnc3c(O)nc(Nc4ccccc4)nc32)CC(C)N1` (stereo not given), the results for the 50% inhibitory concentration (IC50) in test [1] and in [2] were 7100 nM and 800 nM, respectively.

`N#CC1(c2ccccc2)CCN(CCCCn2cnc3c(O)nc(Nc4ccccc4)nc32)CC1`: the IC50 in [1] was found to be 410 nM; in test [2], 220 nM.

In the case of `COC1CCN(CCCCn2cnc3c(O)nc(Nc4ccccc4)nc32)CC1`, the results for the IC50 in test [1] and in [2] were 2300 nM and 140 nM, respectively.

Regarding `Nc1nc2c(ncn2COCCO)c(=O)[nH]1` [ACYCLOVIR], the Activity in test [3] was found to be 17.2; in [4], 10; in test [5], 13; in test [6] it was 6; in test [7], 7.

Turning to `O=C(O)P(=O)(O)O` [FOSCARNET], the Activity in [8] stood at 7; in [9], 12.3; in test [18] it was 18.5; in test [3], 15.2; in [10], 10.4; in test [4], 7. Besides, the Activity in test [5] is recorded as 9.2; in test [11] it was 6; in [12] it was 5; in [13], 17.8; in test [14] it was 4; in test [6], 0. For the same compound, the Activity in test [7] is given as 1.
